Measured values reported in PubChem BioAssay AID493183 (Sanford-Burnham Center for Chemical Genomics, 2011).
Activity calls are given as the source filed them.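 How the source made its calls: active means mean EC50 below 10 µM; inactive means the rest.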

Target: Apelin receptor (Homo sapiens) (UniProt P35414)
Assay: apelin receptor activation by small molecules – cell-based, CHO-K1 AGTRL-1, PathHunter luminescence, set 4, SAR follow-up (AID 493183)
Conditions: CHO-K1 AGTRL-1 PathHunter beta-arrestin
In short: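 System: CHO-K1 cells with ProLink-tagged AGTRL-1 and β-arrestin–β-gal acceptor fusion / Technique: luminescence from β-gal fragment complementation after adding detection reagent / Doses: compound dilution series prepared from 2 mM stock / Schedule: cells seeded overnight, compound exposure 90 min at 25 °C, detection 60 min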

Sequence of Apelin receptor (Homo sapiens) (P35414 whole entry, looked up): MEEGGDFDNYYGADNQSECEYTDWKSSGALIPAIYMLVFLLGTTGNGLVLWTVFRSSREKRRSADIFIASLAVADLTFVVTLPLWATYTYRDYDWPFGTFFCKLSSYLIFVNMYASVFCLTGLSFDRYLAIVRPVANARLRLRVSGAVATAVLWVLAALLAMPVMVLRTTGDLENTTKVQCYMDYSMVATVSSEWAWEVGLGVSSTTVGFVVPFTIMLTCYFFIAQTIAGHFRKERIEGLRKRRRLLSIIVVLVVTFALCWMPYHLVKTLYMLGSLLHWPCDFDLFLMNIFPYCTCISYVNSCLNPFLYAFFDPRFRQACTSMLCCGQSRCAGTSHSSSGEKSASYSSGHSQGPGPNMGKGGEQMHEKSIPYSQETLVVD

Structure (SMILES)	EC50
Cc1cc(O)c(C(C)C)cc1NS(=O)(=O)c1ccccc1	> 79 µM (inactive)
CC1=CC(=O)C(C(C)C)=C/C1=N/OS(=O)(=O)c1ccc(OC(F)(F)F)cc1	3.82 µM
O=S(=O)(Nc1cc(Cl)c(O)c(Cl)c1)c1ccccc1	> 79 µM (inactive)
COC(=O)c1cc(NS(=O)(=O)c2ccccc2)ccc1O	> 79 µM (inactive)
CC1=CC(=O)C(C(C)C)=C/C1=N/OS(=O)(=O)c1ccc(C(F)(F)F)cc1	3.69 µM
CC1=CC(=O)C(C(C)C)=C/C1=N/OS(=O)(=O)c1cccnc1	6.45 µM
CC1=CC(=O)C(C(C)C)=C/C1=N/OS(=O)(=O)c1ccc(C(C)(C)C)cc1	inactive
